According to ChEMBL document CHEMBL1153612, “Synthesis and antitumor activity of novel dithiocarbamate substituted chromones” (Eur J Med Chem, 2009):
Blank lines part the entries; values can stand above or below the molecule they belong to.

Experiments:
HeLa = assay: Antiproliferative activity against human HeLa cells after 72 hrs by MTT assay; assay type: functional, cell-based
Summary of the method: (§1)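 Cells seeded at 8000 per well in 96-well plates, exposed to compound for 72 h. MTT added at 0.5 mg/mL final and incubated 4 h. Formazan dissolved in DMSO, absorbance read at 570 nm. IC50 is the concentration giving 50% reduction in cell growth, reported as the mean of three repeated experiments.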

[1] = Antiproliferative activity against human LM7 cells after 72 hrs by MTT assay; assay type: functional, cell-based; conditions: LM7, 72 h; summary of the method: as §1
[2] = Antiproliferative activity against human MDA-MB-435S cells after 72 hrs by MTT assay; assay type: functional, cell-based; summary of the method: as §1
SW480 [3] = assay: Antiproliferative activity against human SW480 cells after 72 hrs by MTT assay; assay type: functional, cell-based; conditions: SW480, 72 h; summary of the method: as §1
HEp-2 = assay: Antiproliferative activity against human Hep2 cells after 72 hrs by MTT assay; assay type: functional, cell-based; conditions: HEp-2, 72 h; summary of the method: as §1
MCF7 = assay: Antiproliferative activity against human MCF7 cells after 72 hrs by MTT assay; assay type: functional, cell-based; conditions: MCF7, 72 h; summary of the method: as §1
[4] = Cell cycle arrest in human MDA-MB-435S cells assessed as accumulation at G0/G1 phase at 0.12 uM after 48 hrs by flow cytometry; assay type: functional, cell-based
Summary of the method: (§2)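 Cells grown to about 70% confluence in 6-well plates, then treated with compound at three concentrations for 48 h. Cell-cycle phase distribution measured by flow cytometry (FACS).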

[5] = Cell cycle arrest in human MDA-MB-435S cells assessed as accumulation at G0/G1 phase at 0.13 uM after 48 hrs by flow cytometry; assay type: functional, cell-based; summary of the method: as §2
[6] = Cell cycle arrest in human MDA-MB-435S cells assessed as accumulation at G0/G1 phase at 0.14 uM after 48 hrs by flow cytometry; assay type: functional, cell-based; summary of the method: as §2
[7] = Cell cycle arrest in human MDA-MB-435S cells assessed as accumulation at S phase at 0.12 uM after 48 hrs by flow cytometry; assay type: functional, cell-based; summary of the method: as §2
[8] = Cell cycle arrest in human MDA-MB-435S cells assessed as accumulation at S phase at 0.13 uM after 48 hrs by flow cytometry; assay type: functional, cell-based; summary of the method: as §2
[9] = Cell cycle arrest in human MDA-MB-435S cells assessed as accumulation at S phase at 0.14 uM after 48 hrs by flow cytometry; assay type: functional, cell-based; summary of the method: as §2
[10] = Cell cycle arrest in human MDA-MB-435S cells assessed as accumulation at G2/M phase at 0.12 uM after 48 hrs by flow cytometry; assay type: functional, cell-based; summary of the method: as §2
[11] = Cell cycle arrest in human MDA-MB-435S cells assessed as accumulation at G2/M phase at 0.13 uM after 48 hrs by flow cytometry; assay type: functional, cell-based; summary of the method: as §2
[12] = Cell cycle arrest in human MDA-MB-435S cells assessed as accumulation at G2/M phase at 0.14 uM after 48 hrs by flow cytometry; assay type: functional, cell-based; summary of the method: as §2
SW480 [13] = assay: Cell cycle arrest in human SW480 cells assessed as accumulation at G0/G1 phase at 0.5 uM after 48 hrs by flow cytometry; assay type: functional; summary of the method: as §2
SW480 [14] = assay: Cell cycle arrest in human SW480 cells assessed as accumulation at G0/G1 phase at 0.7 uM after 48 hrs by flow cytometry; assay type: functional; summary of the method: as §2
SW480 [15] = assay: Cell cycle arrest in human SW480 cells assessed as accumulation at G0/G1 phase at 1 uM after 48 hrs by flow cytometry; assay type: functional; summary of the method: as §2
SW480 [16] = assay: Cell cycle arrest in human SW480 cells assessed as accumulation at S phase at 0.5 uM after 48 hrs by flow cytometry; assay type: functional; summary of the method: as §2
SW480 [17] = assay: Cell cycle arrest in human SW480 cells assessed as accumulation at S phase at 0.7 uM after 48 hrs by flow cytometry; assay type: functional; summary of the method: as §2
SW480 [18] = assay: Cell cycle arrest in human SW480 cells assessed as accumulation at S phase at 1 uM after 48 hrs by flow cytometry; assay type: functional; summary of the method: as §2
SW480 [19] = assay: Cell cycle arrest in human SW480 cells assessed as accumulation at G2/M phase at 0.5 uM after 48 hrs by flow cytometry; assay type: functional; summary of the method: as §2
SW480 [20] = assay: Cell cycle arrest in human SW480 cells assessed as accumulation at G2/M phase at 0.7 uM after 48 hrs by flow cytometry; assay type: functional; summary of the method: as §2
SW480 [21] = assay: Cell cycle arrest in human SW480 cells assessed as accumulation at G2/M phase at 1 uM after 48 hrs by flow cytometry; assay type: functional; summary of the method: as §2

IC50 (HeLa): 0.44 µM
IC50 (SW480 [3]): 790 nM
IC50 (MCF7): 380 nM
SMILES: O=c1c(CSC(=S)N2CCCCC2)coc2ccc(Cl)cc12
IC50 [1]: 850 nM
IC50 [2]: 240 nM
IC50 (HEp-2): 280 nM
Activity [4]: 60.8%
Activity [5]: 58.7%
Activity [6]: 41.6%
Activity [7]: 25.3%
Activity [8]: 20.7%
Activity [9]: 33.6%
Activity [10]: 13.9%
Activity [11]: 20.6%
Activity [12]: 24.9%

IC50 (HeLa): 9.8 µM
IC50 (SW480 [3]): 690 nM
IC50 (MCF7): 1000 nM
SMILES: O=c1c(Cl)c(CSC(=S)N2CCCCC2)oc2ccccc12
IC50 [1]: 3300 nM
IC50 [2]: 770 nM
IC50 (HEp-2): 940 nM
Activity (SW480 [13]): 39.39%
Activity (SW480 [14]): 36.84%
Activity (SW480 [15]): 26.51%
Activity (SW480 [16]): 37.84%
Activity (SW480 [17]): 35.2%
Activity (SW480 [18]): 34.22%
Activity (SW480 [19]): 27.77%
Activity (SW480 [20]): 27.96%
Activity (SW480 [21]): 39.27%
